Measurements from ChEMBL document CHEMBL1140334, “Synthesis and structure-activity relationships of pyrazine-pyridine biheteroaryls as novel, potent, and selective vascular endothelial growth factor receptor-2 inhibitors” (J Med Chem, 2005).

Experiments:
[1] = test system: HASMC; experiment: Concentration required to inhibit proliferation of HASMC; settings: Homo sapiens
[2] = test system: MRC5; experiment: Concentration required to inhibit proliferation of human MRC5 fibroblast cell growth
[3] = test system: HUVEC; experiment: Concentration inhibiting VEGF stimulated (2 ng/well) HUVE cell proliferation; settings: Homo sapiens
[4] = test system: HCT-116; experiment: Concentration required to inhibit proliferation of human HCT116 colon cancer cell growth
[5] = Inhibition of protein kinase A
How it was run: (§1)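 Radiometric kinase assay. Conditions varied slightly per kinase. Stopped with PBS/100 mM EDTA, read by scintillation counting. IC50 by linear regression of % inhibition, mean of at least two determinations.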

[6] = target: Casein kinase I; experiment: Inhibition of casein kinase 1; format: protein assay
[7] = Inhibition of protein kinase C gamma; how it was run: as §1
[8] = test system: HUVEC; experiment: Concentration required to inhibit proliferation of HUVEC; settings: Homo sapiens
[9] = target: Glycogen synthase kinase-3 (Homo sapiens, UniProt P49840+P49841); experiment: Inhibition of glycogen synthase kinase-3; format: protein assay; how it was run: as §1
[10] = test system: A-375; experiment: Concentration required to inhibit proliferation of A375 human amelanotic melanoma cell growth
[11] = Inhibition of cyclin-dependent kinase 1 activity; how it was run: as §1
[12] = test system: HeLa; experiment: Concentration required to inhibit proliferation of HeLa cell growth; settings: Homo sapiens
[13] = target: T1, Vascular endothelial growth factor receptor 2 (Homo sapiens, UniProt P35968); experiment: Inhibition of vascular endothelial growth factor receptor 2; how it was run: as §1
[14] = target: T1, Vascular endothelial growth factor receptor 2; experiment: Inhibitory concentration (experimental) against vascular endothelial growth factor receptor 2; how it was run: as §1
[15] = target: CaM kinase II (Homo sapiens, UniProt Q13557+Q13555+Q13554+Q9UQM7); experiment: Inhibition of calcium/calmodulin-dependent protein kinase type II; format: protein assay
[16] = target: Mitogen-activated protein kinase 1 (Homo sapiens, UniProt P28482); experiment: Inhibition of mitogen-activated protein kinase; how it was run: as §1
[17] = target: Casein kinase II (Homo sapiens, UniProt P19784+P67870+P68400); experiment: Inhibition of casein kinase 2; format: protein-complex assay; how it was run: as §1
[18] = target: Protein kinase C beta type (Homo sapiens, UniProt P05771); experiment: Inhibition of protein kinase C beta activity; how it was run: as §1
[19] = test system: A-375; experiment: The antitumor activity shown by the compound against A375 human melanoma xenografts growing in nude mice (75 mg/kg, i.p.) in terms of mean day of survival; format: functional, Mus musculus
How it was run: (§2)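 Female nude mice carried subcutaneous flank implants of 1 mm3 A375 fragments and were pair-matched on day 1 at tumors of 62-126 mg. Dosing was i.p. once daily for 30 days, in 1.5% Pluronic F108 vehicle; the study ended at day 60. Tumor weight was taken as (w2l)/2. Mice were euthanized at 2.0 g, and MDS was derived from calculated time to endpoint.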

[20] = test system: A-375; experiment: The antitumor activity shown by the compound against A375 human melanoma xenografts growing in nude mice (10 mg/kg, i.p.) in terms of mean day of survival; format: functional, Mus musculus; how it was run: as §2
[21] = target: Insulin receptor (Homo sapiens, UniProt P06213); experiment: Inhibition of insulin Receptor kinase; how it was run: as §1
[22] = Inhibition of platelet-derived growth factor receptor; how it was run: as §1

T1 sequence (P35968 whole entry): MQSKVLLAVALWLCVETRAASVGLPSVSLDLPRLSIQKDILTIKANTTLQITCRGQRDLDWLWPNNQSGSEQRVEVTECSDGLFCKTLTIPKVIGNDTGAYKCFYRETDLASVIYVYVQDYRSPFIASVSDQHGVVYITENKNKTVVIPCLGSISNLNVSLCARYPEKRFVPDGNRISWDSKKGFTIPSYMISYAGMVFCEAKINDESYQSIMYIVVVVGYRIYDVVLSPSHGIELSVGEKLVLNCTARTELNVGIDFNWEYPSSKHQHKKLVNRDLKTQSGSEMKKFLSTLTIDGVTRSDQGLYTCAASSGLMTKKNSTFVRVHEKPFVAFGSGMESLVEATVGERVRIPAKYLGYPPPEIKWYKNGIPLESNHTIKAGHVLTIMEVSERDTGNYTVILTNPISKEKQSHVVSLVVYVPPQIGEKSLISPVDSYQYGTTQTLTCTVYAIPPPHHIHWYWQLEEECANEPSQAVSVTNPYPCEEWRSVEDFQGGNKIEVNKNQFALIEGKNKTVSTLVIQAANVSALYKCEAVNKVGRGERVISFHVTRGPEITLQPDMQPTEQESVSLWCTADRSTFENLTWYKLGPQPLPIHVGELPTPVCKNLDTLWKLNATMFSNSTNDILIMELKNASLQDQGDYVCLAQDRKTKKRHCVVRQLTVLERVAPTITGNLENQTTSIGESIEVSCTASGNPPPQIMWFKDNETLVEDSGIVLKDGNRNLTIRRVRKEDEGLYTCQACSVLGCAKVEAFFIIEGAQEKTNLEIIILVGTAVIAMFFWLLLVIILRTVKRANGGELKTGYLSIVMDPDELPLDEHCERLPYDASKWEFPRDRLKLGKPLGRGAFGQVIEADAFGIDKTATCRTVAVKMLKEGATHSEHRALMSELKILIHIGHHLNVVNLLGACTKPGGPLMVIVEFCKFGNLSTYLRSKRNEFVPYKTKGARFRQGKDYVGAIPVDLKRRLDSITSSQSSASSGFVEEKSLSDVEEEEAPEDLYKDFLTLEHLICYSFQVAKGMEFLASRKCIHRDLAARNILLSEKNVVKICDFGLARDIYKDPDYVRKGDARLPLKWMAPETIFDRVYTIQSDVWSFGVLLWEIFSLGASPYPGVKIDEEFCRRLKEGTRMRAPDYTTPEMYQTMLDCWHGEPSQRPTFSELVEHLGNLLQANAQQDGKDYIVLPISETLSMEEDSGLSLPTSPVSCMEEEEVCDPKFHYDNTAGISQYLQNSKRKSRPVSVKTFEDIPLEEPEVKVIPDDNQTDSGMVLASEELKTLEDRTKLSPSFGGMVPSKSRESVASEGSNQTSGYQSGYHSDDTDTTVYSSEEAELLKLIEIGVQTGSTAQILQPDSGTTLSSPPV
Sequence of Insulin receptor (P06213 28-758 limits assumed): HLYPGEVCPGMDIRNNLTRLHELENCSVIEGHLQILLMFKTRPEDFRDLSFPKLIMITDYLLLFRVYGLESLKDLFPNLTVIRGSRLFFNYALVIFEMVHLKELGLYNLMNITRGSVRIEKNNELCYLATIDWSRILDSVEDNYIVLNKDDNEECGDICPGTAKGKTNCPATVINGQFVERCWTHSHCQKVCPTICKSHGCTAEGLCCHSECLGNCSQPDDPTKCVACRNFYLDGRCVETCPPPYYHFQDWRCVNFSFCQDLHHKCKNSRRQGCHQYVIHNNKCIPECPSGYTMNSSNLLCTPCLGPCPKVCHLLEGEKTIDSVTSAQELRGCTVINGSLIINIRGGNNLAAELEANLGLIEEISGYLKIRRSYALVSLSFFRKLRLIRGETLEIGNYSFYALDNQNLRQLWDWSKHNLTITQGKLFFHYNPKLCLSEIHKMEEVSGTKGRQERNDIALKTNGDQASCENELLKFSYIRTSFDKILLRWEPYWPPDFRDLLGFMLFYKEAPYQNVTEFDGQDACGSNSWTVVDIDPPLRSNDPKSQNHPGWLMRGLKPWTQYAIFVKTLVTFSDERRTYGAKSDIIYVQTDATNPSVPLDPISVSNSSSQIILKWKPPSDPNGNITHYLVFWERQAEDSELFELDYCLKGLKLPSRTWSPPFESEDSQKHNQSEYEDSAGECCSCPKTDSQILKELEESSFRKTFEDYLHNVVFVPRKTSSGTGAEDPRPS
Sequence of Insulin receptor (P06213 763-1382 limits assumed): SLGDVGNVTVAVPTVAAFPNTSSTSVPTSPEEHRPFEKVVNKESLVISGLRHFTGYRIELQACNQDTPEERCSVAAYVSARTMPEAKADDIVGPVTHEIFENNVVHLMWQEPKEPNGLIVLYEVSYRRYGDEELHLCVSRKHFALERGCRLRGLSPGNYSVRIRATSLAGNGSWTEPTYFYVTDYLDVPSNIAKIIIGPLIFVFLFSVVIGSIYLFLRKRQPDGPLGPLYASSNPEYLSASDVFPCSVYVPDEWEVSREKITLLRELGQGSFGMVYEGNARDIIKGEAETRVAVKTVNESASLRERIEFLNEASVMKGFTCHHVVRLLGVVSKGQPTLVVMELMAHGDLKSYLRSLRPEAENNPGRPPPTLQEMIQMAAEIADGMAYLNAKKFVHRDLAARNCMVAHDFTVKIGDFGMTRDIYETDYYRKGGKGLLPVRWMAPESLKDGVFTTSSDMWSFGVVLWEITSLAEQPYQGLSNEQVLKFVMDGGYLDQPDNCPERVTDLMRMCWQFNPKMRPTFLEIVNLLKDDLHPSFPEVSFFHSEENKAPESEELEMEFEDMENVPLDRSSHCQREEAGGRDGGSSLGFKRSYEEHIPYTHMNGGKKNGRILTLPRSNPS
Sequence of Mitogen-activated protein kinase 1 (P28482 whole entry): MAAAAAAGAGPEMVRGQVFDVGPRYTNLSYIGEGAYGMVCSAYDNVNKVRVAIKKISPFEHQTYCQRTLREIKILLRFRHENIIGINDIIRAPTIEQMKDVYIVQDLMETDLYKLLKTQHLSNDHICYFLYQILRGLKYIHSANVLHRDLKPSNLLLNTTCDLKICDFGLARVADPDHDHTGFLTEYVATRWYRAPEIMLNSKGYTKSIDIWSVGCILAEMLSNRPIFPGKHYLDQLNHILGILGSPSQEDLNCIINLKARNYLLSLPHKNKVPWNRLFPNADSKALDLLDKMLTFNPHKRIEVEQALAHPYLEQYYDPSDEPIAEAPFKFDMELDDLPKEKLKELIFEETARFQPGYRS
Sequence of Casein kinase II (P67870 whole entry): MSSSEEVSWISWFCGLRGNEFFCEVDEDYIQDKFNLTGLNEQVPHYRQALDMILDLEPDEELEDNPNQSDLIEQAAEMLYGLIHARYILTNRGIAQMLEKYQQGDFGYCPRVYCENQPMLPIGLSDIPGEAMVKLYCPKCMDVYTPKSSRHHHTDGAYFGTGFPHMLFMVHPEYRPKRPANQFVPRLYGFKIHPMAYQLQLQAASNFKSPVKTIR
Sequence of Casein kinase II (P68400 whole entry): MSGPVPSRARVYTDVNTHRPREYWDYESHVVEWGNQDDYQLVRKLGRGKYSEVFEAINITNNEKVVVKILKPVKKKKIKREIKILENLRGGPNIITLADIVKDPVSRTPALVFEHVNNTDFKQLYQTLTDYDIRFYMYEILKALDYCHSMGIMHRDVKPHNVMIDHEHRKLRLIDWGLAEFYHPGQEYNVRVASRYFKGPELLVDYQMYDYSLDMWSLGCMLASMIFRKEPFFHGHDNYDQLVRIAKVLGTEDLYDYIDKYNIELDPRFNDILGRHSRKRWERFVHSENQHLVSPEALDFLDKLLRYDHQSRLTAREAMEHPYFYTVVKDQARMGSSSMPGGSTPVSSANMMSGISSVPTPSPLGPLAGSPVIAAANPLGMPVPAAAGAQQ
Sequence of Casein kinase II (P19784 whole entry): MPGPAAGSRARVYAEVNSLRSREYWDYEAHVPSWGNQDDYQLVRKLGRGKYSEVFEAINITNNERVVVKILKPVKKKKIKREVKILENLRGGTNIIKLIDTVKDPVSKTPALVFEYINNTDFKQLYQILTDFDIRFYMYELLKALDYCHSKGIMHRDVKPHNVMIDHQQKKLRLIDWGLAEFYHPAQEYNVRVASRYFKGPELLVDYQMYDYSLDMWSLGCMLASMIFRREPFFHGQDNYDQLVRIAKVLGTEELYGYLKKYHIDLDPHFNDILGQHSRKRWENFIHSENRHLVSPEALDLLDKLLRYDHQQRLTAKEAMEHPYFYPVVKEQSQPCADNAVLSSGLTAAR
Sequence of Protein kinase C beta type (P05771 whole entry): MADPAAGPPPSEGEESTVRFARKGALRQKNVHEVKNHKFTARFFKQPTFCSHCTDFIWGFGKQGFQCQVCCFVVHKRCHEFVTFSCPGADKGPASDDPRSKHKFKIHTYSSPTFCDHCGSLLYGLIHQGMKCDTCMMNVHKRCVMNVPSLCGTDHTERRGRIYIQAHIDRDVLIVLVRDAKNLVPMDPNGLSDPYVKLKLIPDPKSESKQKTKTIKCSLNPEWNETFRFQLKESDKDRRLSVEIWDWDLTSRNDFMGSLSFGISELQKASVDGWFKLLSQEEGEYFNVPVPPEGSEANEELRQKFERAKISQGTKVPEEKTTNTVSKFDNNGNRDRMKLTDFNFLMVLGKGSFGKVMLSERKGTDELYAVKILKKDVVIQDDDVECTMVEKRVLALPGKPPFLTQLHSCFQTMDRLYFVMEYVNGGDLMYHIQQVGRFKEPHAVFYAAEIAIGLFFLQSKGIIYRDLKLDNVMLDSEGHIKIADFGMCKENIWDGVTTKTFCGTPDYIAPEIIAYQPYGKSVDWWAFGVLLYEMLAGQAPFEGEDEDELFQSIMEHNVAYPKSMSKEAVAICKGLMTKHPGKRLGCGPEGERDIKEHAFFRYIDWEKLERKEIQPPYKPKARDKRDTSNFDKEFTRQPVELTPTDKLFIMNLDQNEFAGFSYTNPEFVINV

OCCCNc1cncc(-c2cncc(Nc3cccc(Cl)c3)n2)c1
IC50 [1]: 3870 nM | IC50 [2]: 6600 nM | IC50 [3]: 164 nM | IC50 [4]: > 10000 nM | IC50 [5]: > 10000 nM | IC50 [6]: > 10000 nM | IC50 [7]: > 10000 nM | IC50 [8]: 1680 nM | IC50 ([9]; read-out: IC50): 478 nM | IC50 [10]: > 10000 nM | IC50 [11]: > 10000 nM | IC50 [12]: > 10000 nM

O=C(NCCCO)c1cncc(-c2cncc(Nc3cccc(Cl)c3)n2)c1
IC50 [13]: 2380 nM | IC50 [14]: 2400 nM | IC50 [11]: > 10000 nM

O=C(COc1ccccc1)Nc1cncc(-c2cncc(Nc3cccc(Cl)c3)n2)c1
IC50 [13]: > 10000 nM | IC50 [11]: > 10000 nM

OCCCNc1cncc(-c2cncc(Nc3ccccc3Cl)n2)c1
IC50 [13]: 1010 nM | IC50 [14]: 1000 nM | IC50 [11]: > 10000 nM

Clc1cccc(Nc2cncc(-c3cncc(NCCCCc4ccncc4)c3)n2)c1
IC50 [13]: 266 nM | IC50 [14]: 263 nM | IC50 [11]: 10000 nM

OCCNc1cncc(-c2cncc(Nc3cccc(Cl)c3)n2)c1
IC50 [13]: 275 nM | IC50 [14]: 275 nM | IC50 [11]: > 10000 nM

OCCCCNc1cncc(-c2cncc(Nc3cccc(Cl)c3)n2)c1
IC50 [1]: 3230 nM | IC50 [15]: > 10000 nM | IC50 [2]: 3610 nM | IC50 [16]: > 10000 nM | IC50 [3]: 63 nM | IC50 [13]: 63 nM | IC50 [17]: > 10000 nM | IC50 [14]: 63.1 nM | IC50 [4]: > 10000 nM | IC50 [5]: > 10000 nM | IC50 [18]: > 10000 nM | IC50 [7]: > 10000 nM | IC50 [8]: 1170 nM | MDS [19]: 29.2 | MDS [20]: 24 | IC50 [9]: 4020 nM | IC50 [10]: 6080 nM | IC50 [11]: > 10000 nM | IC50 [12]: 5560 nM | IC50 [21]: > 10000 nM

Clc1cccc(Nc2cncc(-c3cncc(NCC4CCOCC4)c3)n2)c1
IC50 [13]: 391 nM | IC50 [14]: 389 nM | IC50 [11]: > 10000 nM

Clc1cccc(Nc2cncc(-c3cncc(NCCCc4cccnc4)c3)n2)c1
IC50 [1]: 6150 nM | IC50 [2]: 3380 nM | IC50 [16]: > 10000 nM | IC50 [3]: 86 nM | IC50 [13]: 76 nM | IC50 [17]: > 10000 nM | IC50 [14]: 75.9 nM | IC50 [4]: 5050 nM | IC50 [5]: > 10000 nM | IC50 [6]: > 10000 nM | IC50 [8]: 1670 nM | IC50 [22]: 876 nM | IC50 [9]: 318 nM | IC50 [10]: 2960 nM | IC50 [12]: 3060 nM | IC50 [21]: > 10000 nM

OCCCNc1cncc(-c2cncc(NCc3ccccc3)n2)c1
IC50 [13]: 1050 nM | IC50 [14]: 1050 nM | IC50 [11]: > 10000 nM

OCCCNc1cnc(F)c(-c2cncc(Nc3cccc(Cl)c3)n2)c1
IC50 [13]: 251 nM | IC50 [14]: 251 nM | IC50 [11]: > 10000 nM

CN(C)c1ccc(C(=O)Nc2cncc(-c3cncc(Nc4cccc(Cl)c4)n3)c2)cc1
IC50 [13]: > 10000 nM | IC50 [11]: > 10000 nM

OCCCNc1cnc(Cl)c(-c2cncc(Nc3cccc(Cl)c3)n2)c1
IC50 [13]: > 10000 nM | IC50 [11]: > 10000 nM

Clc1ccc(Nc2cncc(-c3cncc(NCCCc4ccncc4)c3)n2)cc1Cl
IC50 [13]: 189 nM | IC50 [14]: 191 nM | IC50 [11]: > 10000 nM

Nc1ncc(NCCCO)cc1-c1cncc(Nc2cccc(Cl)c2)n1
IC50 [13]: 1360 nM | IC50 [14]: 1350 nM | IC50 [11]: > 10000 nM

CN1CCN(CCCNc2cncc(-c3cncc(Nc4cccc(Cl)c4)n3)c2)CC1
IC50 [13]: 123 nM | IC50 [14]: 123 nM | IC50 [11]: > 10000 nM

OCCCNc1cncc(-c2cncc(Nc3cccc(F)c3)n2)c1
IC50 [13]: 168 nM | IC50 [14]: 170 nM | IC50 [11]: > 10000 nM

Clc1ccc(Nc2cncc(-c3cncc(NCCCc4ccncc4)c3)n2)cc1
IC50 [13]: 1000 nM | IC50 [14]: 1000 nM | IC50 [11]: > 10000 nM

Clc1cccc(Nc2cncc(-c3cncc(NCCCN4CCNCC4)c3)n2)c1
IC50 [13]: 236 nM | IC50 [14]: 234 nM | IC50 [11]: 5620 nM
